Data set [1] can be described thus: Tmax in C57BL/6 mouse plasma at 10 mg/kg, IG by LC-MS/MS analysis. Type of data set: ADME, organism-based. The settings on record: po.
Data set [2] can be described thus: AUC (0 to infinitive) in C57BL/6 mouse plasma at 1 mg/kg, iv by LC-MS/MS analysis. Format: ADME, organism-based. Set-up: time infinity, route intravenous, dose 1 mg/kg.
Data set [3] can be described thus: AUC (0 to infinitive) in C57BL/6 mouse plasma at 0.3 mg/kg, iv by LC-MS/MS analysis. Set-up: time infinity, route intravenous, dose 0.3 mg/kg. Format: ADME, organism-based.
For data set [4], the target named is Transient receptor potential cation channel subfamily M member 2 (Homo sapiens, UniProt O94759). Kind of data set: Inhibition of human TRPM2 expressed in HEK293T cells assessed as blocked of ADPR-activated current by whole cell patch clamp electrophysiology. Format: cell-based.
Sequence of Transient receptor potential cation channel subfamily M member 2 (O94759 whole entry): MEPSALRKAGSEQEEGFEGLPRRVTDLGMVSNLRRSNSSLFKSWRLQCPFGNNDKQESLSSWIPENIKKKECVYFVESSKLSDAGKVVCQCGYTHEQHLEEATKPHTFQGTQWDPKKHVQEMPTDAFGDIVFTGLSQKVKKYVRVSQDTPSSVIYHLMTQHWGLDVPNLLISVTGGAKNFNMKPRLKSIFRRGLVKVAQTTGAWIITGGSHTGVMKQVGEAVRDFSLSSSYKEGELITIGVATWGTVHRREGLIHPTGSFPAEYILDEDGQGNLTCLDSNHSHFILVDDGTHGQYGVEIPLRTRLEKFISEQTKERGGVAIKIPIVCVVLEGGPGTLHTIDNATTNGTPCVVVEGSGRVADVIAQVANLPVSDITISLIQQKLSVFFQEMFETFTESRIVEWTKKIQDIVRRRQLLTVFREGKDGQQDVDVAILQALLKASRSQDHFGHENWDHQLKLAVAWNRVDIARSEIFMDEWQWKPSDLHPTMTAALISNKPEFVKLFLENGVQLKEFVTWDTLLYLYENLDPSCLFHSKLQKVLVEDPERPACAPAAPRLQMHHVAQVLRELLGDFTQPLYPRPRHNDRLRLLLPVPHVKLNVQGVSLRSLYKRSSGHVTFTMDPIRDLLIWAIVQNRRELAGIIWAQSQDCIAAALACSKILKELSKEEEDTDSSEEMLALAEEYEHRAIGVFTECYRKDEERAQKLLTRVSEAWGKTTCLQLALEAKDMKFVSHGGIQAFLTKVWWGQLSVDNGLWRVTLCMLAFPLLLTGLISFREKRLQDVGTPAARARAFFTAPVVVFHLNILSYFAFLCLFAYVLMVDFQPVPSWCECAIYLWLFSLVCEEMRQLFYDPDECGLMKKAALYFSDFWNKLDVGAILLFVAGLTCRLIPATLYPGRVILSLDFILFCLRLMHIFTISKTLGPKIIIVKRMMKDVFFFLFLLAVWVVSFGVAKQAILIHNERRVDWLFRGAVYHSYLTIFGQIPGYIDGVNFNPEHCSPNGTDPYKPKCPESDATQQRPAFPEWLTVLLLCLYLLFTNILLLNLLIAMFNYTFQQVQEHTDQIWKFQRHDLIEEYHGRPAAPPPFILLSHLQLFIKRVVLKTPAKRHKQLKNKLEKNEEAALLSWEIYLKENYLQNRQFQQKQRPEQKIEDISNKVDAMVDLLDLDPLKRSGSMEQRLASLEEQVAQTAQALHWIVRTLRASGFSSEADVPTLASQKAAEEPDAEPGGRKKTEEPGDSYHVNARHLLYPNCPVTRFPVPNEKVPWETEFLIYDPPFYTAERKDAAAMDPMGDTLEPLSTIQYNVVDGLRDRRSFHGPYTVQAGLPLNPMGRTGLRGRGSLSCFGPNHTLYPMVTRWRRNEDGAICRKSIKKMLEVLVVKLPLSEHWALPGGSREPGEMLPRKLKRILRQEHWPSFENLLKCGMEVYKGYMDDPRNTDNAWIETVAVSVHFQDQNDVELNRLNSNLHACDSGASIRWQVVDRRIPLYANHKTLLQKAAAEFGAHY
Data set [5] in a line: Half life in C57BL/6 mouse plasma at 3 mg/kg, iv by LC-MS/MS analysis. Format: ADME, organism-based.
Data set [6] relates to SH-SY5Y. Nature of the data set: Cytotoxicity against human SH-SY5Y cells assessed as toxicity at 30 uM incubated for 24 hrs by CCK-8 assay. Format: cell-based. An outline of the steps: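 SH-SY5Y cells were seeded at 2 × 10⁴ per well and grown 12 h at 37 °C. They were then treated with compound (1–30 μM) under normoxic, normal-glucose conditions for 24 h. CCK-8 (10%) was added for 2 h at 37 °C and OD450 read. Viability was taken relative to untreated control after blank subtraction, with three replicate wells.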

The subject of another data set is Mus musculus. Nature of the data set: Neuroprotective activity in mouse model of transient middle cerebral artery occlusion-induced cerebral ischemia-reperfusion injury assessed as reduction in infarct volume at 3 mg/kg, iv treated for 3 hrs after onset of reperfusion by TTC staining based assay (reference value: 57.6 +/- 4.9%). Format: functional. Set-up: scale not given: the % may be the effect or the level left.

Data set [7] concerns SH-SY5Y. Kind of data set: Neuroprotective activity against oxygen glucose deprivation/reperfusion-induced cell death in human SH-SY5Y cells assessed as cell viability at 3 uM […] by CCK8 assay relative to control. Type of data set: functional.
Data set [8] is described as follows: Oral bioavailability in C57BL/6 mouse plasma at 0.3 mg/kg, IG by LC-MS/MS analysis. Type of data set: ADME, organism-based.
The nature of data set [9]: AUC (0 to t) in C57BL/6 mouse plasma at 0.3 mg/kg, iv by LC-MS/MS analysis. Format: ADME, organism-based. Set-up: dose 0.3 mg/kg.

The values below come from ChEMBL document CHEMBL4834416, “The Discovery of Novel ACA Derivatives as Specific TRPM2 Inhibitors that Reduce Ischemic Injury Both In Vitro and In Vivo” (J Med Chem, 2021).

Calls of active or inactive are those of the source. The calls are words filed in the database; no cut-off is given here.

Consider `O=C(/C=C/c1ccc(-c2cccc(C(F)(F)F)c2)cc1)Nc1ccccc1C(=O)O`, for which the time to peak (Tmax) in data set [1] stood at 30 min. The total exposure AUC(0-inf) in data set [2] stood at 18900 ng·h/mL; in [3], 5450 ng·h/mL. Besides, in data set [4], the IC50 was found to be 788 nM. The compound further gave a half-life in [5] of 80.4 min. In addition, the Activity with SH-SY5Y [6] is on record as < 10%; in the data set with Mus musculus it was 38.9%. In addition, in the data set on SH-SY5Y [7], the outcome was Active. In data set [8], the bioavailability was determined as 90.4%. In [9], this compound yielded an exposure AUC(0-t) of 5200 ng·h/mL.
